ChEMBL document CHEMBL4177623, “Concise syntheses and HCV NS5B polymerase inhibition of (2'R)-3 and (2'S)-2'-ethynyluridine-10 and related nucleosides” (Bioorg Med Chem Lett, 2017)

tested on: Hepatitis C virus; experiment: Antiviral activity against HCV genotype 1b Con1 infected in replicon cells after 3 days by real-time PCR analysis; format: functional, organism-based, Hepacivirus hominis; details: isolate Con1, 72 h
Procedure, shortened: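 Con1 genotype 1b replicon cells plated at 5000/well one day before dosing; inhibitor added from DMSO in 10 serial twofold dilutions, triplicate, final 0.5% DMSO, 10% FBS. Harvest 3 days post-dose; replicon RNA measured by real-time RT-PCR (Taqman) normalised to GAPDH RNA; EC50 derived.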

Structure (SMILES)	EC50 [µM]
CC#C[C@@]1(O)[C@H](O)[C@@H](CO)O[C@H]1n1ccc(=O)[nH]c1=O	> 100
C#C[C@@]1(O)[C@H](O)[C@@H](CO)O[C@H]1n1ccc(=O)[nH]c1=O	> 100
CC#C[C@@]1(F)[C@H](O)[C@@H](CO)O[C@H]1n1ccc(=O)[nH]c1=O	> 100

target: RNA-directed RNA polymerase (Hepacivirus hominis, UniProt O39930); experiment: Inhibition of wild-type HCV genotype 1b BK NS5B Cdelta55 RNA dependent RNA polymerase using RNA as substrate after 1 hr in presence of NTPs by [33P]-CTP based topcount assay; parameters: species or system Hepatitis C virus (isolate BK); details: not given
Sequence (O39930 whole entry): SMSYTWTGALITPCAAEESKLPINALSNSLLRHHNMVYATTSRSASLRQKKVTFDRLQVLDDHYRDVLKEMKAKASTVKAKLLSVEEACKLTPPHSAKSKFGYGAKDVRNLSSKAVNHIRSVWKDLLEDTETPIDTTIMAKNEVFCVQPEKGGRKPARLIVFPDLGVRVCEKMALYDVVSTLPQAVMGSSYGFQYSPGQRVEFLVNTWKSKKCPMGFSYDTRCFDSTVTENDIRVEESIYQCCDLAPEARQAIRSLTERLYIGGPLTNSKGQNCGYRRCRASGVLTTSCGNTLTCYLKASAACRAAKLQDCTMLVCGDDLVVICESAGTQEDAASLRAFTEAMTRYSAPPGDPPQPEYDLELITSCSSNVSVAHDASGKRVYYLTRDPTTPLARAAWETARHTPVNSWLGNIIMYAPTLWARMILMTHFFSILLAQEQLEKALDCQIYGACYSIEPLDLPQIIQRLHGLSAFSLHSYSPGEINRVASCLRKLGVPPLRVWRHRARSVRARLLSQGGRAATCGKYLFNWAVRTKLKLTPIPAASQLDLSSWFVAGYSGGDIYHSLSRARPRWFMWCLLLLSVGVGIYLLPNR

Structure (SMILES)	IC50 [µM]
CC#C[C@@]1(O)[C@H](O)[C@@H](COP(=O)(O)OP(=O)(O)OP(=O)(O)O)O[C@H]1n1ccc(=O)[nH]c1=O	0.16
C#C[C@]1(O)[C@H](O)[C@@H](COP(=O)(O)OP(=O)(O)OP(=O)(O)O)O[C@H]1n1ccc(=O)[nH]c1=O	54
C#C[C@@]1(F)[C@H](O)[C@@H](COP(=O)(O)OP(=O)(O)OP(=O)(O)O)O[C@H]1n1ccc(=O)[nH]c1=O	3.6
CC#C[C@@]1(F)[C@H](O)[C@@H](COP(=O)(O)OP(=O)(O)OP(=O)(O)O)O[C@H]1n1ccc(=O)[nH]c1=O	9.9
CCCCCCN(C)C.CCCCCCN(C)C.CCCCCCN(C)C.CCCCCCN(C)C.C[C@@]1(F)[C@H](O)[C@@H](COP(=O)(O)OP(=O)(O)OP(=O)(O)O)O[C@H]1n1ccc(=O)[nH]c1=O	1.1
C#C[C@@]1(O)[C@H](O)[C@@H](COP(=O)(O)OP(=O)(O)OP(=O)(O)O)O[C@H]1n1ccc(=O)[nH]c1=O	0.09
